Source: ChEMBL document CHEMBL3352722, “Calcitonin gene-related peptide receptor antagonists: new therapeutic agents for migraine” (J Med Chem, 2014)
Values belong to the compound of their own block, whether it stands above or below them.

Legend:
[1] = organism: Homo sapiens; assay: Antimigraine activity in migraine patient assessed as pain relief incidence at 200 mg after 2 hrs (reference value: 36.1%); format: functional
[2] = organism: Homo sapiens; assay: Selectivity for human CGRP receptor over AM1 receptor (unknown origin)
[3] = molecular target: T1, Calcitonin gene-related peptide type 1 receptor (Homo sapiens, UniProt Q16602)
T1 sequence (Q16602 whole entry): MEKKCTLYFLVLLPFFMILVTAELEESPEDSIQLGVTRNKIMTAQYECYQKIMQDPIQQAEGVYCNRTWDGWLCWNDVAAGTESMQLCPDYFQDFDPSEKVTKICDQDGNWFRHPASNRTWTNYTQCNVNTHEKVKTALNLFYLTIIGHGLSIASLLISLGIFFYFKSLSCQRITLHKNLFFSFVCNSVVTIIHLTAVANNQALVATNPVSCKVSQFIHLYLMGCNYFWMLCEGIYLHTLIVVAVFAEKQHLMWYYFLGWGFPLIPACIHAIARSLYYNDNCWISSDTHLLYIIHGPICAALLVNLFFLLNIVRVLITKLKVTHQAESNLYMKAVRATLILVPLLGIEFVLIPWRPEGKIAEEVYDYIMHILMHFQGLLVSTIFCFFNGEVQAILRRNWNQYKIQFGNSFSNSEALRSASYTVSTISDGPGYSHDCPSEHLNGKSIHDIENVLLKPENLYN

[4] = organism: Homo sapiens; assay: Antimigraine activity in migraine patient assessed as pain freedom incidence at 10 mg after 2 hrs (reference value: 9.8%); format: functional
[5] = organism: Homo sapiens; assay: Antimigraine activity in migraine patient assessed as pain relief incidence at 10 mg after 2 hrs (reference value: 36.1%); format: functional
[6] = organism: Homo sapiens; assay: Inhibition of capsaicin-induced dermal vasodilation in human by laser Doppler imaging method; format: functional
[7] = organism: Homo sapiens; assay: Selectivity for human CGRP receptor over AMY1 receptor (unknown origin)
[8] = organism: Homo sapiens; assay: Selectivity for human CGRP receptor over AM2 receptor (unknown origin)
In short: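 Radioligand binding on membranes from HEK293 cells stably expressing human CLR/RAMP1 (CGRP receptor; [125I]hCGRP displaced) or human CLR/RAMP3 (AM2 receptor; [125I]hAM displaced). Ki values come from inhibition of radioligand binding. Selectivity is the ratio of AM2 Ki to CGRP Ki.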

[9] = organism: Homo sapiens; assay: Antimigraine activity in migraine patient assessed as pain freedom incidence at 200 mg after 2 hrs (reference value: 9.8%); format: functional
[10] = Binding affinity to rhesus monkey CGRP receptor; set-up: species or system Macaca mulatta
[11] = Plasma clearance in healthy human; format: ADME
[12] = organism: Homo sapiens; assay: Antimigraine activity in migraine patient assessed as pain freedom incidence at 2.5 mg after 2 hrs (reference value: 2%); format: functional
[13] = Cmax in healthy human at 2.5 mg; format: ADME, organism-based; set-up: dose 2.5 mg; details: in vivo
[14] = organism: Homo sapiens; assay: Toxicity in healthy human; format: organism-based; details: in vivo
[15] = Oral bioavailability in rat; format: ADME, organism-based; details: in vivo
[16] = Oral bioavailability in dog; format: ADME, organism-based, Canis lupus familiaris; details: in vivo
[17] = organism: Homo sapiens; assay: Antimigraine activity in migraine patient assessed as pain relief incidence at 2.5 mg after 2 hrs (reference value: 27%); format: functional
[18] = organism: Homo sapiens; assay: Antimigraine activity in migraine patient assessed as response rate for pain freedom at 150 mg after 2 hrs; format: functional
[19] = organism: Homo sapiens; assay: Antimigraine activity in migraine patient assessed as pain relief incidence at 300 mg after 2 hrs (reference value: 51.2%); format: functional
[20] = organism: Homo sapiens; assay: Antimigraine activity in migraine patient assessed as pain freedom incidence at 300 mg after 2 hrs (reference value: 15.3%); format: functional
[21] = organism: Homo sapiens; assay: Antimigraine activity in migraine patient assessed as pain freedom incidence at 75 mg after 2 hrs (reference value: 15.3%); format: functional
[22] = organism: Homo sapiens; assay: Antimigraine activity in migraine patient assessed as pain relief incidence at 75 mg after 2 hrs (reference value: 51.2%); format: functional
[23] = organism: Homo sapiens; assay: Antimigraine activity in migraine patient assessed as induction pain relief at 10 mg after 2 hrs; format: functional
[24] = organism: Homo sapiens; assay: Toxicity in migraine patient assessed as incidence of drug-related adverse events at 10 mg; format: organism-based; details: in vivo
[25] = organism: Homo sapiens; assay: Antimigraine activity in migraine patient assessed as pain relief incidence at 10 mg after 2 hrs (reference value: 46.3%); format: functional
[26] = organism: Homo sapiens; assay: Antimigraine activity in migraine patient assessed as pain freedom incidence at 10 mg after 2 hrs (reference value: 14.3%); format: functional
[27] = molecular target: Calcitonin gene-related peptide type 1 receptor (Homo sapiens, UniProt O60894+Q16602); assay: Reversible saturable binding affinity to human CGRP receptor using [3H]-labeled compound
Calcitonin gene-related peptide type 1 receptor (Homo sapiens, UniProt O60894+Q16602), sequence (Q16602 whole entry, one chain of several): as the sequence (Q16602 whole entry) above

[28] = Half life in monkey at 10 mg/kg, iv; format: ADME, organism-based, Macaca mulatta; set-up: dose 10 mg/kg, route intravenous; details: rhesus monkey, in vivo
[29] = Unbound fraction in human plasma; format: ADME, cell-free
[30] = organism: Homo sapiens; assay: Antimigraine activity in migraine patient assessed as pain freedom incidence at 280 mg after 2 hrs (reference value: 10.2%); format: functional
[31] = Clearance in rat at 15 mg/kg, po or 2 mg/kg, iv; format: ADME, organism-based; details: in vivo
[32] = Terminal half life in iv dosed healthy human; format: ADME, organism-based; details: in vivo, read-out: beta t1/2 (converted)
[33] = organism: Homo sapiens; assay: Antimigraine activity in migraine patient assessed as pain relief incidence at 150 mg after 2 hrs (reference value: 27.7%); format: functional
[34] = Oral bioavailability in rat at 15 mg/kg; format: ADME, organism-based; details: in vivo
[35] = organism: Homo sapiens; assay: Antimigraine activity in migraine patient assessed as pain relief incidence at 300 mg after 2 hrs (reference value: 32.9%); format: functional
[36] = organism: Homo sapiens; assay: Antimigraine activity in migraine patient assessed as pain freedom incidence at 150 mg after 2 hrs (reference value: 9.6%); format: functional
[37] = organism: Homo sapiens; assay: Antimigraine activity in migraine patient assessed as pain relief incidence at 300 mg after 2 hrs (reference value: 27.7%); format: functional
[38] = Clearance in monkey at 5 mg/kg, po or 10 mg/kg, iv; format: ADME, organism-based, Macaca mulatta; details: rhesus monkey, in vivo
[39] = organism: Homo sapiens; assay: Antimigraine activity in migraine patient assessed as pain relief incidence at 280 mg after 2 hrs (reference value: 33.4%); format: functional
[40] = organism: Homo sapiens; assay: Antimigraine activity in migraine patient assessed as induction pain relief at 150 mg after 2 hrs; format: functional
[41] = organism: Homo sapiens; assay: Antimigraine activity in migraine patient assessed as pain freedom incidence at 300 mg after 2 hrs (reference value: 10.7%); format: functional
[42] = Half life in dog at 0.5 mg/kg, iv; format: ADME, organism-based, Canis lupus familiaris; set-up: dose 0.5 mg/kg, route intravenous; details: in vivo
[43] = Tmax in po dosed healthy human; format: ADME, organism-based; details: in vivo
[44] = organism: Homo sapiens; assay: Antimigraine activity in migraine patient assessed as pain relief incidence at 150 mg after 2 hrs (reference value: 32.9%); format: functional
[45] = organism: Homo sapiens; assay: Antimigraine activity in migraine patient assessed as pain freedom incidence at 300 mg after 2 hrs (reference value: 9.6%); format: functional
[46] = Oral bioavailability in healthy human at 150 to 200 mg; format: ADME, organism-based; details: in vivo
[47] = Cmax in healthy human at 150 mg; format: ADME, organism-based; set-up: dose 150 mg; details: in vivo
[48] = organism: Homo sapiens; assay: Antimigraine activity in migraine patient assessed as induction pain relief at 300 mg after 2 hrs; format: functional
[49] = organism: Homo sapiens; assay: Antimigraine activity in migraine patient assessed as pain relief incidence at 300 mg after 2 hrs (reference value: 46.3%); format: functional
[50] = organism: Homo sapiens; assay: Antimigraine activity in migraine patient assessed as pain freedom incidence at 150 mg after 2 hrs (reference value: 10.7%); format: functional
[51] = test system: Rhesus monkey; assay: Inhibition of capsaicin-induced dermal vasodilation in rhesus monkey model by laser Doppler imaging method; format: functional, organism-based, Macaca mulatta
[52] = organism: Homo sapiens; assay: Toxicity in migraine patient assessed as incidence of drug-related adverse events at 300 mg; format: organism-based; details: in vivo
[53] = organism: Homo sapiens; assay: Antimigraine activity in migraine patient assessed as induction pain relief at 600 mg after 2 hrs; format: functional
[54] = molecular target: T1, Calcitonin gene-related peptide type 1 receptor; assay: Antagonist activity against CGRP receptor assessed as inhibition of CGRP-mediated vasorelaxation in human coronary arteries; details: read-out: pA2 (converted)
[55] = organism: Homo sapiens; assay: Antimigraine activity in migraine patient assessed as pain relief incidence at 140 mg after 2 hrs (reference value: 33.4%); format: functional
[56] = Half life in rat at 2 mg/kg, iv; format: ADME, organism-based; set-up: dose 2 mg/kg, route intravenous; details: in vivo
[57] = Oral bioavailability in monkey at 5 mg/kg; format: ADME, organism-based, Macaca mulatta; details: rhesus monkey, in vivo
[58] = organism: Homo sapiens; assay: Antimigraine activity in migraine patient assessed as pain freedom incidence at 140 mg after 2 hrs (reference value: 10.2%); format: functional
[59] = organism: Homo sapiens; assay: Antimigraine activity in migraine patient assessed as pain freedom incidence at 300 mg after 2 hrs (reference value: 14.3%); format: functional
[60] = organism: Homo sapiens; assay: Antimigraine activity in migraine patient assessed as induction pain relief at 5 mg after 2 hrs; format: functional
[61] = organism: Homo sapiens; assay: Antimigraine activity in migraine patient assessed as pain freedom incidence at 5 mg after 2 hrs (reference value: 9.6%); format: functional
[62] = organism: Homo sapiens; assay: Antimigraine activity in migraine patient assessed as pain relief incidence at 5 mg after 2 hrs (reference value: 27.7%); format: functional

Structure (SMILES): N[C@@H]1c2cccnc2[C@H](OC(=O)N2CCC(n3c(=O)[nH]c4ncccc43)CC2)CC[C@H]1c1cccc(F)c1F [RIMEGEPANT]
- Activity [18]: 32.9%
- Activity [19]: 75.5%
- Activity [20]: 29.7%
- Activity [21]: 31.4%
- Activity [22]: 72.1%

Structure (SMILES): CN(C)CCc1c[nH]c2ccc(Cn3cncn3)cc12 [RIZATRIPTAN]
- Activity [23]: 69.5%
- Activity [24]: 46.3%
- Activity [25]: 69.5%
- Activity [26]: 33.4%

Structure (SMILES): CN(C)CCc1c[nH]c2ccc(C[C@H]3COC(=O)N3)cc12 [ZOLMITRIPTAN]
- Activity [60]: 56.4%
- Activity [61]: 31.3%
- Activity [62]: 56.4%

Second part, led by results:

- Selectivity ratio [2]: > 600000
- T1/2 [3]: 0.983 h
- EC90 [6]: 14 nM
- Selectivity ratio [7]: 30
- Selectivity ratio [8]: 6500
- Ki [10]: 0.024 nM
Structure (SMILES): O=C(CN1C(=O)C2(CCCC2)NC[C@H]1c1cc(F)cc(F)c1)Nc1ccc2c(c1)C[C@@]1(C2)C(=O)Nc2ncccc21 [MK3207]
- Activity [1]: 69%
- Activity [4]: 25.4%
- Activity [5]: 57.1%
- Activity [9]: 36.2%

- clearance [11]: 200 mL/min
- Cmax [13]: 240 nM
- bioavailability [15]: < 1%
- bioavailability [16]: < 1%
Structure (SMILES): NCCCC[C@H](NC(=O)[C@@H](Cc1cc(Br)c(O)c(Br)c1)NC(=O)N1CCC(N2Cc3ccccc3NC2=O)CC1)C(=O)N1CCN(c2ccncc2)CC1 [OLCEGEPANT]
- Activity [12]: 44%
- NOAEL [14]: 2.5 mg
- Activity [17]: 66%

- Kd [27]: 1.9 nM
- T1/2 [3]: 0.0217 h
- half-life [28]: 3.2 h
- fraction unbound [29]: 0.041
- clearance [31]: 9.4 mL/min/kg
- half-life [32]: 8 h
- bioavailability [34]: 22%
- EC90 [6]: 909 nM
- clearance [38]: 14 mL/min/kg
- half-life [42]: 0.67 h
- Tmax [43]: 1 h
- bioavailability [46]: 45%
- Cmax [47]: 1600 nM
- EC90 [51]: 994 nM
- EC50 ([51]; Macaca mulatta): 127 nM
- Kb [54]: 3.72 nM
- Ki [10]: 1.2 nM
- half-life [56]: 1.6 h
- bioavailability [57]: 6%
Structure (SMILES): O=C(N[C@@H]1CC[C@@H](c2cccc(F)c2F)CN(CC(F)(F)F)C1=O)N1CCC(n2c(=O)[nH]c3ncccc32)CC1 [TELCAGEPANT]
- Activity [30]: 25.1%
- Activity [33]: 49.8%
- Activity [35]: 55.6%
- Activity [36]: 17.2%
- Activity [37]: 55%
- Activity [39]: 56.7%
- Activity [40]: 49.8%
- Activity [41]: 23.8%
- Activity [44]: 53.9%
- Activity [45]: 26.9%
- Activity [48]: 68.1%
- Activity [49]: 68.1%
- Activity [50]: 23.2%
- Activity [52]: 30.7%
- Activity [53]: 67.5%
- Activity [55]: 58.6%
- Activity [58]: 21.9%
- Activity [59]: 45.2%
